Results filed as inconclusive are left out. Active and inactive are the calls of the source.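 How the source made its calls: active means dose curve reaching 10% of the positive control caspase signal at or below the top valid dose; inconclusive means no clear call, values can overlap the other calls; inactive means reverse-direction response, or no crossing within range.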
Experiment: caspase activation in Mcl1-dependent HMC 1-8 cells, dose response, counter-screen for A1 inhibitor project, cell-based, luminescence, dry powder, set 3 (AID 504348)
Conditions: caspase-Glo luminescence, 4 h; series mostly up to 35 µM
In short: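 Assay system: HMC 1-8 human cancer cells, low A1, Mcl1-dependent | Input: 2500 cells per well | Buffer or medium: RPMI-1640 growth medium with 10% FBS | Dosing: Compound added by pin transfer | Times: 4 h compound exposure, 37 °C, plus 1 h room-temperature detection | Measured by: CaspaseGlo luminescence | Read-out: Caspase activation from luminescent signal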

SMILES | outcome
O=C(COc1ccc(Cl)cc1Cl)NNc1nc(N2CCOCC2)nc(N2CCOCC2)n1 | inactive
C/C(=N\Nc1nc(N2CCCCC2)nc(N2CCCCC2)n1)c1ccc(F)cc1 | inactive
COc1ccc(CCNc2nc(N3CCCC3)nc(N3CCCC3)n2)cc1OC | inactive
COCCn1c(=O)c([N+](=O)[O-])c(Sc2ccc(C)cc2)c2ccccc21 | inactive
O=c1[nH]c2ccccc2c(Cl)c1[N+](=O)[O-] | inactive
Cc1ccc(Sc2c([N+](=O)[O-])c(=O)n(Cc3ccccc3)c3ccccc23)cc1 | inactive
COc1ccc(CCNc2nc(N3CCOCC3)nc(N3CCOCC3)n2)cc1OC | inactive
COc1nc2ccccc2c(Sc2ccc(C)cc2)c1[N+](=O)[O-] | inactive
COc1ccc(N2CCN(c3nc(NCCc4ccc(OC)c(OC)c4)nc(N4CCOCC4)n3)CC2)cc1 | inactive
Cn1c(=O)c(Sc2ccccn2)c(Sc2ccccn2)c2ccccc21 | inactive
CCn1c(=O)c([N+](=O)[O-])c(Sc2ccc(C)cc2)c2ccccc21 | inactive
